The source of these data is ChEMBL document CHEMBL4765245 (Eur J Med Chem, 2020).

The nature of data set [1]: Volume of distribution in Balb/c mouse at 100 mg/kg, IG measured upto 7 hrs by HPLC-MS method. It is filed as ADME, organism-based. The following applies: in vivo, po. The essentials:
(§1)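 Male BALB/c mice (~20 g), food withheld 1 h before and after dosing; single 100 mg/kg intragastric dose as suspension in 0.5% CMC with one drop Tween-80. Blood taken at 0.5, 1, 2, 3, 5, 7 h (3 animals per time point); plasma MeCN-precipitated, HPLC-MS (ESI positive). Non-compartmental analysis: AUC by trapezium with extrapolation; CL = dose/AUC; Vd = CL/kel.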

The nature of data set [2]: Selectivity index, ratio of CC50 for human HeLa cells to IC50 for Rhinovirus A2 infected in HeLa cell line assessed as inhibition of virus-induced cytopathic effect. It is filed as toxicity. The following applies: read-out: Selectivity Index. Background: Cytopathic effects are the visible damage that an infection or toxin causes in cultured cells.
The subject of data set [3] is rhinovirus B5. Description: Antiviral activity against Rhinovirus B5 infected in human HeLa cell line assessed as inhibition of virus-induced cytopathic effect measured after 72 hrs by crystal violet uptake assay. To be noted: Rhinovirus B, HeLa, 72 h; read-out: IC50. The class given is functional, organism-based. The procedure, abridged:
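HeLa Ohio monolayers, 1 day old, in 2% FCS medium. Compound added as serial half-log dilutions from 100 μM immediately before rhinovirus infection. CPE read at 72 h by crystal violet staining, elution and OD 550/630 nm, with six cell and six virus controls per plate. Activity calculated per Pauwels; IC50 is the mean of at least 3 experiments.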

The nature of data set [4]: Selectivity index, ratio of CC50 for human HeLa cells to IC50 for Rhinovirus B14 infected in HeLa cell line assessed as inhibition of virus-induced cytopathic effect. The class given is toxicity. To be noted: read-out: Selectivity Index.
Data set [5] is described as follows: Selectivity index, ratio of CC50 for human HeLa cells to IC50 for Rhinovirus B5 infected in HeLa cell line assessed as inhibition of virus-induced cytopathic effect. It is filed as toxicity. To be noted: read-out: Selectivity Index.
The test system of data set [6] is HeLa. Nature of the data set: Cytotoxicity against human HeLa cells assessed as reduction in cell viability incubated for 72 hrs measured by crystal violet based micro plate reader method. To be noted: hela, 72 h. The essentials: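 Two-day-old confluent HeLa Ohio monolayers exposed to half-log dilutions (100 μM downward) in 2% FCS medium for 72 h at 37 °C, 5% CO2. Cells fixed and stained with crystal violet/formalin, dye eluted with acidified citrate-ethanol, OD read at 550/630 nm. Viability expressed relative to six mock-treated controls; CC50 is the mean of at least 3 tests.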

Data set [7] in a line: Selectivity index, ratio of CC50 for human HeLa cells to IC50 for pleconaril-resistant Coxsackievirus B3 97927 11207M/I1092 mutant infected in HeLa cell line assessed as inhibition of virus-induced cytopathic effect. The following applies: read-out: Selectivity Index. The class given is toxicity. The essentials:
(§2)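 SI calculated as CC50/IC50. Cytotoxicity: 2-day-old confluent HeLa Ohio monolayers were exposed to half-log dilutions from 100 μM in 2% FCS MEM for 72 h at 37 °C, then crystal violet stained, eluted and read at 550/630 nm. Antiviral: compound added just before CVB3 infection of 2-day-old HeLa; CPE scored by crystal violet at 48 h (Pauwels formula). Means from ≥3 tests each.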

A short description of data set [8]: Clearance in Balb/c mouse at 100 mg/kg, IG measured upto 7 hrs by HPLC-MS method. It is filed as ADME, organism-based. To be noted: in vivo, po. The essentials:
as §1

Data set [9] deals with rhinovirus A2. Description: Antiviral activity against Rhinovirus A2 infected in human HeLa cell line assessed as inhibition of virus-induced cytopathic effect measured after 72 hrs by crystal violet uptake assay. The class given is functional, organism-based. To be noted: Rhinovirus A, HeLa, 72 h; read-out: IC50. The essentials:
(§3)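 HeLa Ohio monolayers, 1 day old, in 2% FCS medium. Compound added as serial half-log dilutions from 100 μM immediately before rhinovirus infection. Activity calculated per Pauwels; IC50 is the mean of at least 3 experiments.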

In data set [10] the test system is rhinovirus B14. Nature of the data set: Antiviral activity against Rhinovirus B14 infected in human HeLa cell line assessed as inhibition of virus-induced cytopathic effect measured after 72 hrs by crystal violet uptake assay. To be noted: Rhinovirus B, HeLa, 72 h; read-out: IC50. It is filed as functional, organism-based. The essentials:
as §3

The nature of data set [11]: Selectivity index, ratio of CC50 for human HeLa cells to IC50 for pleconaril-resistant Coxsackievirus B3 97927 11207T/I1092 mutant infected in HeLa cell line assessed as inhibition of virus-induced cytopathic effect. It is filed as toxicity. The following applies: read-out: Selectivity Index. The essentials: as §2
Data set [12] in a line: Genotoxicity in Escherichia coli PQ37 assessed as zone of inhibition at 10 mg/ml measured on day 3 by SOS-chromo0test relative to control. It is filed as toxicity. The following applies: 72 h, time 3 day.
For data set [13], the system named is Coxsackievirus B3. Description: Antiviral activity against wild type Coxsackievirus B3 97927 infected in human HeLa cell line assessed as inhibition of virus-induced cytopathic effect measured after 48 hrs by crystal violet uptake assay. It is filed as functional, organism-based. The following applies: Enterovirus B, 97927, HeLa, 48 h; read-out: IC50. The procedure, abridged: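 Coxsackievirus B3 infection of 2-day-old HeLa Ohio monolayers in 2% FCS medium. Half-log dilutions from 100 μM added just before infection; guanidine hydrochloride served as positive control. Antiviral activity calculated per Pauwels; IC50 is the mean of at least 3 separate tests.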

Data set [14] is described as follows: Elimination rate constant in Balb/c mouse at 100 mg/kg, IG measured upto 7 hrs by HPLC-MS method. The following applies: in vivo, po. The class given is ADME, organism-based. The essentials: as §1
Data set [15] is described as follows: AUC (0 to infinity) in Balb/c mouse at 100 mg/kg, IG measured upto 7 hrs by HPLC-MS method. The following applies: in vivo, po. More on the design: route […], dose 100 mg/kg, time <=7. It is filed as ADME, organism-based. The essentials: as §1
Data set [16] concerns Coxsackievirus B3. Nature of the data set: Antiviral activity against pleconaril-resistant Coxsackievirus B3 97927 11207M/I1092 mutant infected in human HeLa cell line assessed as inhibition of virus-induced cytopathic effect measured after 48 hrs by crystal violet uptake assay. The class given is functional, organism-based. The procedure, abridged: (§4)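 HeLa Ohio monolayers, 2 days old and confluent, in MEM with 2% FCS. Serial half-log compound dilutions from 100 μM were added just before CVB3 infection. Activity was calculated per Pauwels against six cell and six virus controls; mean IC50 from ≥3 experiments.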

Data set [17] in a line: Selectivity index, ratio of CC50 for human HeLa cells to IC50 for Coxsackievirus B3 Nancy infected in HeLa cell line assessed as inhibition of virus-induced cytopathic effect. It is filed as toxicity. The following applies: read-out: Selectivity Index. The procedure, abridged: as §2
A short description of data set [18]: Selectivity index, ratio of CC50 for human HeLa cells to IC50 for Coxsackievirus B3 97927 wild type infected in HeLa cell line assessed as inhibition of virus-induced cytopathic effect. The following applies: read-out: Selectivity Index. The class given is toxicity. The procedure, abridged:
as §2

The subject of data set [19] is Coxsackievirus B3. Description: Antiviral activity against Coxsackievirus B3 Nancy infected in human HeLa cell line assessed as inhibition of virus-induced cytopathic effect measured after 48 hrs by crystal violet uptake assay. To be noted: Enterovirus B, Nancy, HeLa, 48 h; read-out: IC50. It is filed as functional, organism-based. The procedure, abridged:
as §4

The nature of data set [20]: Selectivity index, ratio of CC50 for human HeLa cells to IC50 for pleconaril-resistant Coxsackievirus B3 97927 11207K/I1092 mutant infected in HeLa cell line assessed as inhibition of virus-induced cytopathic effect. It is filed as toxicity. The following applies: read-out: Selectivity Index. The procedure, abridged: as §2
For data set [21], the system named is Coxsackievirus B3. Nature of the data set: Antiviral activity against pleconaril-resistant Coxsackievirus B3 97927 11207K/I1092 mutant infected in human HeLa cell line assessed as inhibition of virus-induced cytopathic effect measured after 48 hrs by crystal violet uptake assay. The class given is functional, organism-based. The following applies: read-out: IC50. The procedure, abridged: as §4

Data set [22] can be described thus: Mutagenicity in Escherichia coli PQ37 at 10 mg/ml by SOS-chromotest. The class given is toxicity.
In data set [23] the test system is Coxsackievirus B3. Description: Antiviral activity against pleconaril-resistant Coxsackievirus B3 97927 11207T/I1092 mutant infected in human HeLa cell line assessed as inhibition of virus-induced cytopathic effect measured after 48 hrs by crystal violet uptake assay. It is filed as functional, organism-based. The following applies: read-out: IC50. The procedure, abridged:
as §4

For `Cc1cc(-c2noc(C(F)(F)F)n2)ccc1OCCCc1cc(C(=O)N(C)C)no1`, in [1], the Vd came out at 1.52 L. Also, the selectivity ratio in [2] turned out to be 15.6; in [4], 149; in [5], 2.6; in [7], 1340; in data set [11] it was 1340; in data set [17] it was 4.9. In addition, the selectivity ratio in data set [18] was 669; in [20], 2.8. In addition, the IC50 (commonly the concentration at which inhibition is half-maximal) in [3] was 5250 nM; in data set [9], 860 nM; in data set [10], 90 nM; in [13], 20 nM; in data set [16], 10 nM; in data set [19], 2760 nM. Also, the IC50 in data set [21] stood at 4790 nM; in data set [23], 10 nM. Also, the CC50 (usually the concentration giving 50% cytotoxicity) in [6] is 13400 nM. The compound further gave a clearance in data set [8] of 0.66 L/h. In addition, the “inhibition zone (IZ)” value in data set [12] turned out to be 0 mm. The Kel in [14] came out at 0.4373 h⁻¹. The exposure (AUC) (usually the area under the concentration-time curve, a measure of exposure) in [15] was determined as 3015.5 ng·h/mL. In addition, the Activity entry in data set [22] is given as “Non-Toxic”.
